Assay results: ChEMBL document CHEMBL1123323, “Isolation, synthesis, and antitumor evaluation of spirohydantoin aziridine, a mutagenic metabolite of spirohydantoin mustard” (J Med Chem, 1986)
Several values for one entry are separate records, joined by “and”; a condition that tells them apart may be missing. Identical values can stand only once.

Columns and labels:
P388 [1] = test: Percent increase in life span of treated (10 mg/kg, qd 1-9 days) mice as compared to the untreated leukemia controls; Expressed as therapeutic response; type: functional, Mus musculus
Method in brief: (§1)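 Female CDF1 mice given 1×10^6 P388 leukemia cells intraperitoneally. Drug in reagent-grade Me₂SO, dosed by average body weight in 0.1 mL. Life-span increase is from median day of death versus untreated leukemic controls. Tumor cell kill and log change (net change in viable tumor stem cells, end versus start of treatment) use a historical doubling time of 0.44 day.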

P388 [2] = test: Percent increase in life span of treated (15 mg/kg, day 1 only) mice as compared to the untreated leukemia controls; Expressed as therapeutic response; type: functional, Mus musculus; method in brief: as §1
P388 [3] = test: Percent increase in life span of treated (20 mg/kg, qd 1-9 days) mice as compared to the untreated leukemia controls; Expressed as therapeutic response; type: functional, Mus musculus; method in brief: as §1
P388 [4] = test: Percent increase in life span of treated (5 mg/kg, day 1 only) mice as compared to the untreated leukemia controls; Expressed as therapeutic response; type: functional, Mus musculus; method in brief: as §1
P388 [5] = test: Percent increase in life span of treated (5 mg/kg, qd 1-9 days) mice as compared to the untreated leukemia controls; Expressed as therapeutic response; type: functional, Mus musculus; method in brief: as §1
P388 [6] = test: Approximate log change after administration (10 mg/kg, day 1 only) in normal mice; Expressed as therapeutic response; type: functional, Mus musculus; method in brief: as §1
P388 [7] = test: Percent of deaths after administration (5 mg/kg, day 1 only) in leukemic mice; type: functional, Mus musculus; method in brief: as §1
P388 [8] = test: Percent of deaths after administration (5 mg/kg, qd 1-9 days) in leukemic mice; type: functional, Mus musculus; method in brief: as §1
P388 [9] = test: Approximate log change after administration (5 mg/kg, day 1 only) in normal mice; Expressed as therapeutic response; type: functional, Mus musculus; method in brief: as §1
P388 [10] = test: (§2) Approximate number of tumor cells alive after administration (10 mg/kg, day 1 only) in normal mice; Expressed as therapeutic response; type: functional, Mus musculus; method in brief: as §1
P388 [11] = test: Approximate number of tumor cells alive after administration (5 mg/kg, day 1 only) in normal mice; Expressed as therapeutic response; type: functional, Mus musculus; method in brief: as §1
P388 [12] = test: Percent of deaths after administration (10 mg/kg, day 1 only) in normal mice; type: functional, Mus musculus
Method in brief: (§3)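 Non-tumored mice treated concurrently as drug toxicity controls. Drug in reagent-grade Me₂SO, dosed by average body weight in 0.1 mL. Deaths scored.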

P388 [13] = test: Percent of deaths after administration (10 mg/kg, qd 1-9 days) in leukemic mice; type: functional, Mus musculus; method in brief: as §1
P388 [14] = test: Percent of deaths after administration (15 mg/kg, day 1 only) in leukemic mice; type: functional, Mus musculus; method in brief: as §1
P388 [15] = test: Percent of deaths after administration (15 mg/kg, day 1 only) in normal mice; type: functional, Mus musculus; method in brief: as §3
P388 [16] = test: Percent of deaths after administration (20 mg/kg, qd 1-9 days) in leukemic mice; type: functional, Mus musculus; method in brief: as §1
[17] = Approximate number of tumor cells alive after administration (10 mg/kg, qd 1-9 days) in normal mice; Expressed as therapeutic response; type: ADME, organism-based; conditions: mouse, in vivo; method in brief: as §1
[18] = Approximate number of tumor cells alive after administration (15 mg/kg, day 1 only) in normal mice; Expressed as therapeutic response; type: ADME, organism-based; conditions: mouse, in vivo; method in brief: as §1
[19] = Approximate number of tumor cells alive after administration (20 mg/kg, qd 1-9 days) in normal mice; Expressed as therapeutic response; type: ADME, organism-based; conditions: mouse, in vivo; method in brief: as §1
[20] = Approximate number of tumor cells alive after administration (5 mg/kg, qd 1-9 days) in normal mice; Expressed as therapeutic response; type: ADME, organism-based; conditions: mouse, in vivo; method in brief: as §1
[21] = as §2; type: ADME, organism-based; conditions: mouse, in vivo; method in brief: as §1
P388 [22] = test: Percent increase in life span of treated (10 mg/kg, day 1 only) mice as compared to the untreated leukemia controls; Expressed as therapeutic response; type: functional, Mus musculus; method in brief: as §1
P388 [23] = test: Percent increase in life span of treated (20 mg/kg, day 1 only) mice as compared to the untreated leukemia controls; Expressed as therapeutic response; type: functional, Mus musculus; method in brief: as §1
P388 [24] = test: Percent increase in life span of treated (30 mg/kg, day 1 only) mice as compared to the untreated leukemia controls; Expressed as therapeutic response; type: functional, Mus musculus; method in brief: as §1
P388 [25] = test: Percent increase in life span of treated (60 mg/kg, day 1 only) mice as compared to the untreated leukemia controls; Expressed as therapeutic response; type: functional, Mus musculus; method in brief: as §1
P388 [26] = test: Percent of deaths after administration (20 mg/kg, qd 1-9 days) in normal mice; type: functional, Mus musculus; method in brief: as §3
P388 [27] = test: Percent of deaths after administration (30 mg/kg, day 1 only) in leukemic mice; type: functional, Mus musculus; method in brief: as §1
P388 [28] = test: Percent of deaths after administration (30 mg/kg, day 1 only) in normal mice; type: functional, Mus musculus; method in brief: as §3
P388 [29] = test: Percent of deaths after administration (45 mg/kg, day 1 only) in leukemic mice; type: functional, Mus musculus; method in brief: as §1
P388 [30] = test: Percent of deaths after administration (60 mg/kg, day 1 only) in leukemic mice; type: functional, Mus musculus; method in brief: as §1
P388 [31] = test: Percent of deaths after administration (60 mg/kg, day 1 only) in normal mice; type: functional, Mus musculus; method in brief: as §3
P388 [32] = test: Approximate log change after administration (20 mg/kg, day 1 only) in normal mice; Expressed as therapeutic response; type: functional, Mus musculus
Method in brief: (§4)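 Female CDF1 mice were implanted intraperitoneally with 1×10^6 P388 leukemia cells. Drug was prepared in reagent-grade Me₂SO according to average body weight, with each dose in 0.1 mL. Concurrent drug toxicity controls were run. Tumor cell kill was calculated from median day of death using a historical doubling time of 0.44 day. Log change is the net change in viable tumor stem cells from the start to the end of treatment.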

P388 [33] = test: Approximate log change after administration (30 mg/kg, day 1 only) in normal mice; Expressed as therapeutic response; type: functional, Mus musculus; method in brief: as §4
P388 [34] = test: Approximate number of tumor cells alive after administration (20 mg/kg, day 1 only) in normal mice; Expressed as therapeutic response; type: functional, Mus musculus; method in brief: as §1
P388 [35] = test: Approximate number of tumor cells alive after administration (30 mg/kg, day 1 only) in normal mice; Expressed as therapeutic response; type: functional, Mus musculus; method in brief: as §1
P388 [36] = test: Percent of deaths after administration (10 mg/kg, day 1 only) in leukemic mice; type: functional, Mus musculus; method in brief: as §1
P388 [37] = test: Percent of deaths after administration (20 mg/kg, day 1 only) in leukemic mice; type: functional, Mus musculus
P388 [38] = test: Percent of deaths after administration (20 mg/kg, day 1 only) in normal mice; type: functional, Mus musculus; method in brief: as §3
Salmonella typhimurium [39] = test: Mutagenic activity against Salmonella Typhimurium TA1535 (SHM equiv/plate 1 ug); Expressed as difference between the observed number of revertants and the average number of spontaneous revertants (Expt 2); type: functional, Salmonella enterica subsp. enterica serovar Typhimurium
Method in brief: (§5)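 Salmonella typhimurium TA1535 plate incorporation assay without S9 activation. TLC-isolated metabolite and synthetic aziridine dosed as SHM equivalents per plate. Score is revertants minus mean spontaneous revertants, from two separate experiments.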

Salmonella typhimurium [40] = test: Mutagenic activity against Salmonella Typhimurium TA1535 (SHM equiv/plate 10 ug); Expressed as difference between the observed number of revertants and the average number of spontaneous revertants (Expt 1); type: functional, Salmonella enterica subsp. enterica serovar Typhimurium; method in brief: as §5
Salmonella typhimurium [41] = test: Mutagenic activity against Salmonella Typhimurium TA1535 (SHM equiv/plate 10 ug); Expressed as difference between the observed number of revertants and the average number of spontaneous revertants (Expt 2); type: functional, Salmonella enterica subsp. enterica serovar Typhimurium; method in brief: as §5
Salmonella typhimurium [42] = test: Mutagenic activity against Salmonella Typhimurium TA1535 (SHM equiv/plate 100 ug); Expressed as difference between the observed number of revertants and the average number of spontaneous revertants (Expt 2); type: functional, Salmonella enterica subsp. enterica serovar Typhimurium; method in brief: as §5
[43] = Approximate number of tumor cells alive after administration (45 mg/kg, day 1 only) in normal mice; Expressed as therapeutic response; type: ADME, organism-based; conditions: mouse, in vivo; method in brief: as §1
[44] = Approximate number of tumor cells alive after administration (60 mg/kg, day 1 only) in normal mice; Expressed as therapeutic response; type: ADME, organism-based; conditions: mouse, in vivo; method in brief: as §1
Salmonella typhimurium [45] = test: Mutagenic activity against Salmonella Typhimurium TA1535 (SHM equiv/plate 1 ug); Expressed as difference between the observed number of revertants and the average number of spontaneous revertants (Expt 1); type: functional, Salmonella enterica subsp. enterica serovar Typhimurium; method in brief: as §5

O=C1NC2(CCCCC2)C(=O)N1CCN(CCCl)CCCl [SPIROMUSTINE]
ILS (P388 [1]): -50% | ILS (P388 [2]): 35% | ILS (P388 [3]): -60% | ILS (P388 [4]): 30% | ILS (P388 [5]): -45% | Log change (P388 [6]): -2.7 | Activity (P388 [7]): 10% | Activity (P388 [8]): 100% | Log change (P388 [9]): -2.1 | Activity (P388 [10]): 8900 | Activity (P388 [11]): 43000 | Activity (P388 [12]): 33% | Activity (P388 [13]): 100% | Activity (P388 [14]): 40% | Activity (P388 [15]): 50% | Activity (P388 [16]): 100% | Activity [17]: Toxic | Activity [18]: Toxic | Activity [19]: Toxic | Activity [20]: Toxic | Activity [21]: Toxic

O=C1NC2(CCCCC2)C(=O)N1CCN1CC1
ILS (P388 [22]): 0% | ILS (P388 [1]): -40% | ILS (P388 [23]): 0% | ILS (P388 [3]): -25% | ILS (P388 [24]): 0% | ILS (P388 [5]): -5% | ILS (P388 [25]): -30% | Activity (P388 [26]): 0% | Activity (P388 [27]): 16% and 0% | Activity (P388 [28]): 0% | Activity (P388 [29]): 33% | Activity (P388 [8]): 83% | Activity (P388 [30]): 50% | Activity (P388 [31]): 0% | Log change (P388 [32]): 0 | Log change (P388 [33]): 0 | Activity (P388 [10]): 4800000 | Activity (P388 [34]): 4800000 | Activity (P388 [35]): 4800000 | Activity (P388 [36]): 0% | Activity (P388 [13]): 0% | Activity (P388 [37]): 0% | Activity (P388 [38]): 0% | Activity (P388 [16]): 83% | Activity (Salmonella typhimurium [39]): 21 | Activity (Salmonella typhimurium [40]): 227 | Activity (Salmonella typhimurium [41]): 238 | Activity (Salmonella typhimurium [42]): 2000% | Activity [17]: Toxic | Activity [19]: Toxic | Activity [43]: Toxic | Activity [20]: Toxic | Activity [44]: Toxic | Activity (Salmonella typhimurium [45]): 15
